# From ChEMBL document CHEMBL2157880, “Synthesis, antimycobacterial and antibacterial activity of ciprofloxacin derivatives containing a N-substituted benzyl moiety” (2012)
# Tests used:
# Type in all cases: functional
# [1] = test system: Enterococcus faecalis; assay: Ratio of compound MIC to ciprofloxacin MIC for Enterococcus faecalis 10-6
# [2] = test system: Pseudomonas aeruginosa; assay: Antibacterial activity against Pseudomonas aeruginosa 10-9 after 18 to 24 hrs by NCCLS method
# How it was run: (§1)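 Standard NCCLS (M100-S11) MIC testing against Gram-positive and Gram-negative strains. Plates were incubated at 35 °C for 18–24 h. The MIC was read as the lowest concentration giving complete inhibition of visible bacterial growth.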
# [3] = test system: Staphylococcus epidermidis; assay: Antibacterial activity against methicillin-sensitive Staphylococcus epidermidis 10-11 after 18 to 24 hrs by NCCLS method; how it was run: as §1
# [4] = test system: Pseudomonas aeruginosa; assay: Antibacterial activity against Pseudomonas aeruginosa 10-5 after 18 to 24 hrs by NCCLS method; how it was run: as §1
# [5] = test system: Pseudomonas aeruginosa; assay: Antibacterial activity against Pseudomonas aeruginosa 10-12 after 18 to 24 hrs by NCCLS method; how it was run: as §1
# [6] = test system: Staphylococcus aureus; assay: Ratio of compound MIC to ciprofloxacin MIC for Staphylococcus aureus ATCC 2592
# [7] = test system: Mycobacterium tuberculosis; assay: Antimycobacterial activity against Mycobacterium tuberculosis H37Rv ATCC 27294 by microplate alamar blue assay
# How it was run: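 Microplate Alamar Blue fluorescence assay on strain H37Rv ATCC 27294. MIC was the lowest concentration cutting fluorescence by ≥90% against the mean of replicate bacterium-only controls.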
# [8] = test system: Staphylococcus aureus; assay: Antibacterial activity against methicillin-resistant Staphylococcus aureus 10-11 after 18 to 24 hrs by NCCLS method
# How it was run: (§2)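 Incubated at 35 °C for 18–24 h under NCCLS (M100-S11) standards. MIC was read as the lowest concentration giving complete inhibition of visible bacterial growth.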
# [9] = test system: Staphylococcus aureus; assay: Antibacterial activity against methicillin-resistant Staphylococcus aureus 10-15 after 18 to 24 hrs by NCCLS method; how it was run: as §2
# [10] = test system: Streptococcus pneumoniae; assay: Ratio of compound MIC to ciprofloxacin MIC for Streptococcus pneumoniae 10-1
# [11] = test system: Staphylococcus aureus; assay: Antibacterial activity against methicillin-sensitive Staphylococcus aureus 10-11 after 18 to 24 hrs by NCCLS method; how it was run: as §1
# [12] = test system: Staphylococcus epidermidis; assay: Ratio of compound MIC to ciprofloxacin MIC for methicillin-sensitive Staphylococcus epidermidis 10-11
# [13] = test system: Staphylococcus epidermidis; assay: Antibacterial activity against methicillin-resistant Staphylococcus epidermidis 10-13 after 18 to 24 hrs by NCCLS method; how it was run: as §2
# [14] = test system: Staphylococcus epidermidis; assay: Ratio of compound MIC to ciprofloxacin MIC for methicillin-sensitive Staphylococcus epidermidis 10-15
# [15] = test system: Pseudomonas aeruginosa; assay: Antibacterial activity against Pseudomonas aeruginosa 10-20 after 18 to 24 hrs by NCCLS method; how it was run: as §1
# [16] = test system: Escherichia coli; assay: Antibacterial activity against Escherichia coli 10-3 after 18 to 24 hrs by NCCLS method; how it was run: as §1
# [17] = test system: Staphylococcus aureus; assay: Ratio of compound MIC to ciprofloxacin MIC for methicillin-sensitive Staphylococcus aureus 10-11
# [18] = test system: Klebsiella pneumoniae; assay: Antibacterial activity against extended spectrum beta-lactamases producing Klebsiella pneumoniae 10-1 after 18 to 24 hrs by NCCLS method; how it was run: as §1
# [19] = test system: Escherichia coli; assay: Antibacterial activity against Escherichia coli ATCC 25922 after 18 to 24 hrs by NCCLS method; how it was run: as §1
# [20] = test system: Staphylococcus aureus; assay: Ratio of compound MIC to ciprofloxacin MIC for methicillin-sensitive Staphylococcus aureus 10-13
# [21] = test system: Streptococcus pneumoniae; assay: Ratio of compound MIC to ciprofloxacin MIC for Streptococcus pneumoniae 10-6
# [22] = test system: Enterococcus faecalis; assay: Antibacterial activity against Enterococcus faecalis 10-6 after 18 to 24 hrs by NCCLS method; how it was run: as §1
# [23] = test system: Pseudomonas aeruginosa; assay: Antibacterial activity against Pseudomonas aeruginosa 10-15 after 18 to 24 hrs by NCCLS method; how it was run: as §1
# [24] = test system: Klebsiella pneumoniae; assay: Antibacterial activity against Klebsiella pneumoniae 10-4 after 18 to 24 hrs by NCCLS method; how it was run: as §1
# [25] = test system: Streptococcus pneumoniae; assay: Antibacterial activity against Streptococcus pneumoniae 10-6 after 18 to 24 hrs by NCCLS method; how it was run: as §1
# [26] = test system: Klebsiella pneumoniae; assay: Antibacterial activity against extended spectrum beta-lactamases producing Klebsiella pneumoniae 10-3 after 18 to 24 hrs by NCCLS method; how it was run: as §1
# [27] = test system: Klebsiella pneumoniae; assay: Antibacterial activity against Klebsiella pneumoniae 10-3 after 18 to 24 hrs by NCCLS method; how it was run: as §1
# [28] = test system: Staphylococcus epidermidis; assay: Antibacterial activity against methicillin-sensitive Staphylococcus epidermidis 10-15 after 18 to 24 hrs by NCCLS method; how it was run: as §2
# [29] = test system: Klebsiella pneumoniae; assay: Antibacterial activity against Klebsiella pneumoniae 10-2 after 18 to 24 hrs by NCCLS method; how it was run: as §1
# [30] = test system: Enterococcus faecium; assay: Ratio of compound MIC to ciprofloxacin MIC for Enterococcus faecium 10-6
# [31] = test system: Escherichia coli; assay: Antibacterial activity against extended spectrum beta-lactamases producing Escherichia coli 10-3 after 18 to 24 hrs by NCCLS method; how it was run: as §1
# [32] = test system: Staphylococcus aureus; assay: Antibacterial activity against methicillin-sensitive Staphylococcus aureus 10-14 after 18 to 24 hrs by NCCLS method; how it was run: as §1
# [33] = test system: Enterococcus faecalis; assay: Antibacterial activity against Enterococcus faecalis 10-7 after 18 to 24 hrs by NCCLS method; how it was run: as §1
# [34] = test system: Staphylococcus aureus; assay: Antibacterial activity against methicillin-resistant Staphylococcus aureus 10-13 after 18 to 24 hrs by NCCLS method; how it was run: as §2
# [35] = test system: Streptococcus pneumoniae; assay: Antibacterial activity against Streptococcus pneumoniae 10-1 after 18 to 24 hrs by NCCLS method; how it was run: as §1
# [36] = test system: Pseudomonas aeruginosa; assay: Antibacterial activity against Pseudomonas aeruginosa 10-18 after 18 to 24 hrs by NCCLS method; how it was run: as §1
# [37] = test system: Enterococcus faecium; assay: Antibacterial activity against Enterococcus faecium 10-6 after 18 to 24 hrs by NCCLS method; how it was run: as §1
# [38] = test system: Staphylococcus aureus; assay: Ratio of compound MIC to ciprofloxacin MIC for methicillin-sensitive Staphylococcus aureus 10-14
# [39] = test system: Staphylococcus epidermidis; assay: Antibacterial activity against methicillin-resistant Staphylococcus epidermidis 10-10 after 18 to 24 hrs by NCCLS method; how it was run: as §2
# [40] = test system: Escherichia coli; assay: Antibacterial activity against extended spectrum beta-lactamases producing Escherichia coli 10-2 after 18 to 24 hrs by NCCLS method; how it was run: as §1
# [41] = test system: Enterococcus faecalis; assay: Ratio of compound MIC to ciprofloxacin MIC for Enterococcus faecalis 10-7
# [42] = test system: Enterococcus faecium; assay: Ratio of compound MIC to ciprofloxacin MIC for Enterococcus faecium 10-9
# [43] = test system: Klebsiella pneumoniae; assay: Antibacterial activity against extended spectrum beta-lactamases producing Klebsiella pneumoniae 10-2 after 18 to 24 hrs by NCCLS method; how it was run: as §1
# [44] = test system: Enterococcus faecalis; assay: Ratio of compound MIC to ciprofloxacin MIC for Enterococcus faecalis 10-5
# [45] = test system: Escherichia coli; assay: Antibacterial activity against Escherichia coli 10-2 after 18 to 24 hrs by NCCLS method; how it was run: as §1
# [46] = test system: Escherichia coli; assay: Antibacterial activity against Escherichia coli 10-1 after 18 to 24 hrs by NCCLS method; how it was run: as §1
# [47] = test system: Staphylococcus aureus; assay: Antibacterial activity against Staphylococcus aureus ATCC 2592 after 18 to 24 hrs by NCCLS method; how it was run: as §1
# [48] = test system: Enterococcus faecalis; assay: Antibacterial activity against Enterococcus faecalis 10-5 after 18 to 24 hrs by NCCLS method; how it was run: as §1
# [49] = test system: Staphylococcus aureus; assay: Antibacterial activity against methicillin-sensitive Staphylococcus aureus 10-13 after 18 to 24 hrs by NCCLS method; how it was run: as §1
# [50] = test system: Escherichia coli; assay: Antibacterial activity against extended spectrum beta-lactamases producing Escherichia coli 10-4 after 18 to 24 hrs by NCCLS method; how it was run: as §1
# [51] = test system: Enterococcus faecium; assay: Antibacterial activity against Enterococcus faecium 10-9 after 18 to 24 hrs by NCCLS method; how it was run: as §1
smiles,measurement,setting,value
COc1ccc(CN2CCN(c3cc4c(cc3F)c(=O)c(C(=O)O)cn4C3CC3)CC2)cc1,Ratio,[1],2
same,MIC,[2],4 mg/L
same,MIC,[3],0.5 mg/L
same,MIC,[4],4 mg/L
same,MIC,[5],2 mg/L
same,Ratio,[6],2
same,MIC,[7],1 mg/L
same,MIC,[8],16 mg/L
same,MIC,[9],4 mg/L
same,Ratio,[10],2
same,MIC,[11],0.125 mg/L
same,Ratio,[12],2
same,MIC,[13],8 mg/L
same,Ratio,[14],2
same,MIC,[15],4 mg/L
same,MIC,[16],8 mg/L
same,Ratio,[17],2
same,MIC,[18],> 128 mg/L
same,MIC,[19],0.125 mg/L
same,Ratio,[20],2
same,Ratio,[21],2
same,MIC,[22],32 mg/L
same,MIC,[23],2 mg/L
same,MIC,[24],> 128 mg/L
same,MIC,[25],16 mg/L
same,MIC,[26],> 128 mg/L
same,MIC,[27],4 mg/L
same,MIC,[28],8 mg/L
same,MIC,[29],> 128 mg/L
same,Ratio,[30],2
same,MIC,[31],> 128 mg/L
same,MIC,[32],0.25 mg/L
same,MIC,[33],8 mg/L
same,MIC,[34],16 mg/L
same,MIC,[35],1 mg/L
same,MIC,[36],4 mg/L
same,MIC,[37],1 mg/L
same,Ratio,[38],2
same,MIC,[39],8 mg/L
same,MIC,[40],> 128 mg/L
same,Ratio,[41],2
same,Ratio,[42],2
same,MIC,[43],> 128 mg/L
same,Ratio,[44],2
same,MIC,[45],8 mg/L
same,MIC,[46],> 128 mg/L
same,MIC,[47],0.06 mg/L
same,MIC,[48],4 mg/L
same,MIC,[49],0.25 mg/L
same,MIC,[50],8 mg/L
same,MIC,[51],16 mg/L
O=C(O)c1cn(C2CC2)c2cc(N3CCN(Cc4ccccc4)CC3)c(F)cc2c1=O,MIC,[2],16 mg/L
same,MIC,[3],32 mg/L
same,MIC,[4],16 mg/L
same,MIC,[5],16 mg/L
same,MIC,[7],1 mg/L
same,MIC,[8],64 mg/L
same,MIC,[9],16 mg/L
same,MIC,[11],0.25 mg/L
same,MIC,[13],0.5 mg/L
same,MIC,[15],16 mg/L
same,MIC,[16],16 mg/L
same,MIC,[18],> 128 mg/L
same,MIC,[19],0.25 mg/L
same,MIC,[22],16 mg/L
same,MIC,[23],32 mg/L
same,MIC,[24],> 128 mg/L
same,MIC,[25],16 mg/L
same,MIC,[26],> 128 mg/L
same,MIC,[27],16 mg/L
same,MIC,[28],16 mg/L
same,MIC,[29],> 128 mg/L
same,MIC,[31],> 128 mg/L
same,MIC,[32],0.25 mg/L
same,MIC,[33],16 mg/L
same,MIC,[34],64 mg/L
same,MIC,[35],16 mg/L
same,MIC,[36],8 mg/L
same,MIC,[37],16 mg/L
same,MIC,[39],16 mg/L
same,MIC,[40],> 128 mg/L
same,MIC,[43],> 128 mg/L
same,MIC,[45],16 mg/L
same,MIC,[46],> 128 mg/L
same,MIC,[47],0.25 mg/L
same,MIC,[48],16 mg/L
same,MIC,[49],0.25 mg/L
same,MIC,[50],16 mg/L
same,MIC,[51],16 mg/L
